High-throughput results from PubChem BioAssay.
Shown are actives, neighbours in structure and some others; about 3% of the full set was active somewhere.
DNA FID counter = fluorescent intercalator displacement, NS3 helicase counter-screen; DNA fluorescent intercalator displacement, fluorescence; inhibition, % at 7.9 µM; actives 0.17% (n = 290,000); in the data active = inhibition above about 37%;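 also: 0% = vehicle and 100% = reference compound; higher means more ethidium bromide displaced from hairpin DNA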
SR-BI DiI inh = blocks mouse SR-BI lipid uptake from DiI-HDL | ldlA[mSR-BI] CHO cells, DiI-HDL uptake fluorescence, 3 h | inhibition, % at 12.5 µM | Q61009 | AID 488896 | actives 0.96% (n = 320,000);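 active = mean replicate inhibition of at least 70% and a set share of replicates each scoring 70 or more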;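 also: 0% = median of neutral control wells and 100% = median of positive control wells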
TMEM16A inh = blocks the mouse calcium-activated chloride channel TMEM16A; Q8BHY3; HEK293 TMEM16A/YFP iodide influx fluorescence, ionomycin; normalized B-score (activity score, 25-100; higher = stronger inhibition) at 10 µM; actives 1.2% (n = 310,000); AID 588511;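 active = ratio plate-corrected score three or more library SD toward inhibition, starting fluorescence score within five deviations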;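 also: score derived from kinetic fluorescence span divided by baseline fluorescence per well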
TMEM16A act = activates or potentiates the mouse TMEM16A chloride channel | Q8BHY3 | HEK293 TMEM16A/YFP-H148Q/I152L, iodide quench fluorescence; stronger effect = lower value | B-score at 10 µM | actives 0.3% (n = 340,000) | AID 623877;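 active = fluorescence-ratio B-score plate-corrected deviation score at least 3 library SD below zero, with starting fluorescence score within 5 deviations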;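 also: channel opened by trigger with iodide after compound preincubation; score built on the fluorescence ratio of max minus min over baseline; more negative score means more quench and so TMEM16A activation or potentiation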
SR-BI uptake up = activators of SR-BI mediated HDL lipid uptake; CHO ldlA[mSR-BI] cells, DiI-HDL uptake fluorescence, 3 h; 100 = double the neutral-control signal; activation, % at 12.5 µM; actives 0.096% (n = 320,000);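 active = mean replicate activation of at least 60% and every replicate at or above 60%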;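 also: 0% = median plate neutral-control signal and 100% = twice that signal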
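Material: SR-BI-overexpressing, LDLR-lacking CHO cells | Dosing: Single compound concentration, delivered by pin transfer | Probe or stimulus: Labelled HDL, 10 µg/mL | Signal: Bottom-read cell fluorescence after medium removal, ex 550/em 595 nm | Schedule: 3 h, 37 °C | Evaluation: HDL uptake via cellular fluorescence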
Kir21 block = blocks the mouse Kir2.1 inward-rectifier potassium channel; actives 0.85% (n = 310,000); HEK293-Kir2.1, FluxOR thallium flux fluorescence; stronger effect = lower value; B-score at 10 µM;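 active = fluorescence ratio B-score at or below minus 3 SD of library scores, with starting-brightness B-score within 2 SD, cut at about -4.2 in these data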;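 also: channel flux triggered by added potassium and thallium sulfate stimulus; B-score of peak minus minimum fluorescence over baseline after thallium stimulus; more negative B-score means stronger Kir2.1 block with less thallium influx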
* marks the source's active call; other numbers are inactive results; i = inactive; x = no result given.

SMILES	DNA FID counter	SR-BI DiI inh	TMEM16A inh	TMEM16A act	SR-BI uptake up	Kir21 block
CN(C(=O)/C(N=Nc1cccc(C(F)(F)F)c1)=C(\O)C(F)(F)F)c1ccccc1	-4.9	-2.4	100*	i	2.4	-0.42
CC(C)c1ccccc1NC(=O)CN1C(=O)c2ccccc2C1=O	-6.9	12.7	i	i	-12.7	0.94
COc1ccc(CCNC(=O)Cc2cc3c(cc2[N+](=O)[O-])OCO3)cc1OC	x	4.5	x	i	-4.5	x
Cc1ccc(-c2cc(C(=O)NCCc3ccc(S(N)(=O)=O)cc3)c3ccccc3n2)cc1	-19.2	85.7*	i	i	-85.7	1.83
CCOC(=O)N1CCc2cc(OC)c(OC)c3c2c1cc1cc(OC)c(OC)cc13	x	86.3*	x	i	-86.3	x
Clc1ccc2[nH]c(-c3ccccc3)cc2c1	2.9	11.5	25*	i	-11.5	-0.05
Cc1cc(Br)ccc1-n1[nH]c(C)c(C=Nc2cccc3nsnc23)c1=O	-3.2	77.1*	i	i	-77.1	-1.16
CCN(CCn1cccn1)Cc1c(C(=O)N2CCCCCCC2)nc2ccc(Cl)cn12	-39.7	-14.4	i	i	14.4	0.02
CC(C)CNS(=O)(=O)c1ccc(CCC(=O)N2CCN(Cc3ccc4c(c3)OCO4)CC2)cc1	-17.5	25.0	100*	i	-25.0	-0.2
Clc1ccc(-c2ccnc(Oc3ccc4ccccc4c3)n2)cc1	-2.5	-13.3	i	i	13.3	-0.01
Cc1cc(/C=C2/SC(=S)N(c3cccc(C(F)(F)F)c3)C2=O)c(C)n1-c1cccnc1	-5.9	75.9*	i	i	-75.9	0.1
CN(C)CCN(Cc1ccco1)C(=O)c1oc2ccccc2c1NC(=O)COc1ccccc1	38.1*	-26.8	i	i	26.8	-4.01
CCCC(Oc1ccc(Br)cc1)c1nc2c3cc(OC)c(OC)cc3nc(=S)n2[nH]1 (configuration not stated)	-1.9	33.9	i	i	-33.9	0.67
CCc1ccc(CNC(=O)c2cc3c(C)nc4ccccc4c3o2)cc1	-15.1	-4.7	i	i	4.7	0.6
CCOC(=O)COc1ccc(S(=O)(=O)Nc2ccc3c(c2)OCO3)cc1	48.0*	-18.9	i	i	18.9	1.16
COc1cc(NC(=O)c2cc3c(C)nc4ccccc4c3o2)cc(OC)c1OC	-31.7	73.3*	i	i	-73.3	2.02
COc1ccc(S(=O)(=O)NCCSCc2ccco2)cc1Cl	-5.8	-7.2	i	i	7.2	-6.27*
Nc1ccc(C(=O)N/N=C2\CCCc3c2[nH]c2ccccc32)cc1	-5.5	35.3	i	i	-35.3	0.3
O=C(NCCN1CCOCC1)c1ccc(Cl)c(S(=O)(=O)NCc2ccccc2)c1	x	-21.8	x	i	21.8	x
O=C(c1cc2ccccc2o1)N1CCN(C/C=C/c2ccccc2)CC1	-7.5	-19.9	i	i	19.9	0.89
COc1ccc(NC(=O)c2cc(-c3ccc(C)o3)nc3ccccc23)c(OC)c1	x	x	i	i	x	1.42
Cc1cccc(C)c1NC(=O)CSc1nnc(-c2ccco2)c(-c2ccco2)n1	-14.1	-39.0	i	i	39.0	0.24
CN(Cc1ccccc1O)CC1CCCN(CCc2ccc(Cl)cc2)C1 (configuration not stated)	10.7	-17.2	i	i	17.2	-14.5*
CC(C)(C)c1cc(-c2csc(Nc3ccccc3)[n+]2Cc2ccc(C(=O)O)cc2)cc(C(C)(C)C)c1O	-11.9	10.5	100*	i	-10.5	-4.02
COC(=O)c1c(-c2ccc(N(C)C)cc2)sc2ccc(OC)cc12	x	78.9*	x	i	-78.9	x
SMILES	DNA FID counter	SR-BI DiI inh	TMEM16A inh	TMEM16A act	SR-BI uptake up	Kir21 block
COc1cc2[nH]c(C(=O)N3CC(C)OC(C)C3)cc2c(OC)c1OC (configuration not stated)	-21.3	10.1	i	i	-10.1	-0.9
CC(=O)N(CCC(Cc1ccccc1)c1ccco1)Cc1ccco1 (configuration not stated)	-37.0	1.3	i	i	-1.3	-12.1*
COc1ccc(/C=C\C(=O)O[C@@H]2C(O)C(O[C@@H]3OC(C)[C@H](O[C@@H]4OCC(O[C@H]5O[C@H](CO)[C@@H](O)C(O)C5O)C(O)C4O)C(O)C3O)[C@H](OC(=O)[C@]34CCC(C)(C)C[C@@H]3C3=CCC5[C@@]6(C)CC(O)C(O[C@@H]7OC(CO)C(O)[C@H](O)[C@H]7O)[C@@](C)(C(=O)O)C6CC[C@@]5(C)[C@]3(CO)CC4)O[C@H]2C)cc1 (some centres not stated)	x	36.9	x	-32.1*	-36.9	x
Cc1cccc(NC(=O)c2ccc(OCc3c(C)noc3C)cc2)c1	x	72.9*	x	i	-72.9	x
Nc1nc(Cl)cc(N2CCC(c3cc(-c4ccc(Cl)cc4)n[nH]3)CC2)n1	-23.1	3.8	100*	i	-3.8	1.32
CC1CC(C)CN(S(=O)(=O)c2cccc3cccnc23)C1 (configuration not stated)	x	-6.0	i	i	6.0	-5.22*
COc1ccc(CNCCC(c2ccc(F)cc2)c2ccc(OC)cc2)cc1 (configuration not stated)	27.8	1.7	i	i	-1.7	-8.95*
COc1cccc(NC(=O)Nc2nnc(N3C(C)CCCC3C)s2)c1 (configuration not stated)	-2.2	x	i	i	x	0.03
CCOc1ccc(NCc2cccn2-c2nnc(N3CCC(C(=O)NCCCN4CC(C)CC(C)C4)CC3)s2)cc1 (configuration not stated)	38.3*	15.2	i	i	-15.2	0.99
COc1cccc(C(=O)N2N=C(c3ccccn3)CC2(O)C(F)(F)F)c1 (configuration not stated)	-18.5	-240.5	i	i	240.5*	0.06
COc1ccc(CNC(=O)CCNC(=O)c2ccco2)cc1OC	x	-9.4	x	i	9.4	x
Cc1nc(NCCc2ccc(S(N)(=O)=O)cc2)c2c3c(sc2n1)CCC3	-18.6	47.7	i	i	-47.7	-1.14
Cc1cc(C(=O)COC(=O)c2nn(C)c(=O)c3ccccc23)c(C)n1C	x	45.7	x	x	-45.7	x
O=C(COc1ccccc1)N(Cc1ccco1)c1ccc(O)cc1	-2.2	-32.9	i	i	32.9	-0.45
Cc1c(-c2cccc(NC(=O)c3cccs3)c2)nc2ncccn12	-10.4	6.3	i	i	-6.3	-1.94
Cc1cc2c(c(C)c1CCO)C(=O)[C@H](C)C2	x	-15.2	x	i	15.2	x
C[C@H](CO)N1C[C@H](C)[C@@H](CN(C)S(=O)(=O)c2cccs2)Oc2c(NC(=O)C3CC3)cccc2C1=O	x	-9.4	x	i	9.4	x
Cc1sc2nc(CSc3ccccc3)nc(N3CCC(C(N)=O)CC3)c2c1C	-22.5	2.3	i	i	-2.3	0.25
COC(=O)[C@H]1C[C@H]2[C@@H]3CC[C@H]4C[C@@H](OC)CC[C@]4(C)[C@H]3CC[C@]2(C)[C@@]2(CCCO2)O1	x	-5.8	x	x	5.8	x
COC/C=C/C1=CC2=CC(=O)C(C)(OC(=O)c3cnc4ccccc4n3)C(=O)C2=CN1CCc1c[nH]c2ccccc12 (configuration not stated)	x	x	i	x	x	-0.2
